Experimental data taken from ChEMBL document CHEMBL4014298, “Discovery of a series of 8-(1-phenylpyrrolidin-2-yl)-6-carboxamide-2-morpholino-4H-chromen-4-one as PI3Kβ/δ inhibitors for the treatment of PTEN-deficient tumours” (Bioorg Med Chem Lett, 2017).
In brackets after ≈: the same amount, converted by molar mass. Activity calls are given as the source filed them. No cut-off for these calls is given here.

Tests used:
[1] = Apparent permeability across apical to basolateral side in human Caco2 cells; settings: Caco-2
[2] = Clearance in dog blood at 4 umol/kg, iv or 10 umol/kg, po; assay type: ADME, organism-based, Canis lupus familiaris
[3] = Intrinsic clearance in dog hepatocytes assessed per million cells; assay type: ADME, cell-based, Canis lupus familiaris, Hepatocyte; settings: read-out: CLH
How it was run: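 Intrinsic clearance measured in mouse or dog hepatocytes, expressed as CL_int in […].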

[4] = target: T1, Phosphatidylinositol 4,5-bisphosphate 3-kinase catalytic subunit delta isoform (Homo sapiens, UniProt O00329); experiment: Inhibition of recombinant human PI3Kdelta using PIP2 as substrate preincubated for 20 mins followed by substrate addition measured after 80 mins in presence of ATP by Kinase Glo luminescence assay
T1 sequence (O00329 whole entry): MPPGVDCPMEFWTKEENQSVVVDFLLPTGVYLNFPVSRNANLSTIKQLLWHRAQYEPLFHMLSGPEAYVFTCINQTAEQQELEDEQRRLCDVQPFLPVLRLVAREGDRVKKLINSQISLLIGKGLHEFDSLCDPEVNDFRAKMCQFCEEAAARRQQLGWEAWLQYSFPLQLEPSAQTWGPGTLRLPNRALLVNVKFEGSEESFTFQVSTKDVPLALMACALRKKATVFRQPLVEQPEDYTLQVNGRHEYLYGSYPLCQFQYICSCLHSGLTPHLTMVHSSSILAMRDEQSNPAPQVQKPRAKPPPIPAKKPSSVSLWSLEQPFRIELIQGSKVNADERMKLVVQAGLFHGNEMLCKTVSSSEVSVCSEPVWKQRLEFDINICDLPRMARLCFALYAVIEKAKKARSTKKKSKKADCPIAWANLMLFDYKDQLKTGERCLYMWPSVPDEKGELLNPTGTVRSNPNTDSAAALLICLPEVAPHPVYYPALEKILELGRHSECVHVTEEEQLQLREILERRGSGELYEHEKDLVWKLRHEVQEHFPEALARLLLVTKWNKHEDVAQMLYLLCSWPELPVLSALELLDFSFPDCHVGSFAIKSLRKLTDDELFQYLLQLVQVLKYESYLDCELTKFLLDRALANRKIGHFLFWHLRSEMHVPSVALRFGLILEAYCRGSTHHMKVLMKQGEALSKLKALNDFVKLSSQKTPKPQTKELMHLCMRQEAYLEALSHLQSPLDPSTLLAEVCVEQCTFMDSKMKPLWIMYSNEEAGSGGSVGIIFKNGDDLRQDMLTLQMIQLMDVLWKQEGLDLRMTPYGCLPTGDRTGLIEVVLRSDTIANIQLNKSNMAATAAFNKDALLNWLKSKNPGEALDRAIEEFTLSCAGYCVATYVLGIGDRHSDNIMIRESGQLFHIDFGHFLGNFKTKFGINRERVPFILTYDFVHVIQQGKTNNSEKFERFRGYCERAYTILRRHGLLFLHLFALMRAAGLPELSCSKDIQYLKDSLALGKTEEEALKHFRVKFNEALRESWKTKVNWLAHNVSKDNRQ

[5] = target: Phosphatidylinositol 4,5-bisphosphate 3-kinase catalytic subunit beta isoform (Homo sapiens, UniProt P42338); experiment: Inhibition of PI3Kbeta in PTEN-deficient human MDA-MB-468 cells assessed as decrease in AKT phosphorylation at Ser473 measured after 2 hrs
Chain of Phosphatidylinositol 4,5-bisphosphate 3-kinase catalytic subunit beta isoform (P42338 whole entry, canonical isoform): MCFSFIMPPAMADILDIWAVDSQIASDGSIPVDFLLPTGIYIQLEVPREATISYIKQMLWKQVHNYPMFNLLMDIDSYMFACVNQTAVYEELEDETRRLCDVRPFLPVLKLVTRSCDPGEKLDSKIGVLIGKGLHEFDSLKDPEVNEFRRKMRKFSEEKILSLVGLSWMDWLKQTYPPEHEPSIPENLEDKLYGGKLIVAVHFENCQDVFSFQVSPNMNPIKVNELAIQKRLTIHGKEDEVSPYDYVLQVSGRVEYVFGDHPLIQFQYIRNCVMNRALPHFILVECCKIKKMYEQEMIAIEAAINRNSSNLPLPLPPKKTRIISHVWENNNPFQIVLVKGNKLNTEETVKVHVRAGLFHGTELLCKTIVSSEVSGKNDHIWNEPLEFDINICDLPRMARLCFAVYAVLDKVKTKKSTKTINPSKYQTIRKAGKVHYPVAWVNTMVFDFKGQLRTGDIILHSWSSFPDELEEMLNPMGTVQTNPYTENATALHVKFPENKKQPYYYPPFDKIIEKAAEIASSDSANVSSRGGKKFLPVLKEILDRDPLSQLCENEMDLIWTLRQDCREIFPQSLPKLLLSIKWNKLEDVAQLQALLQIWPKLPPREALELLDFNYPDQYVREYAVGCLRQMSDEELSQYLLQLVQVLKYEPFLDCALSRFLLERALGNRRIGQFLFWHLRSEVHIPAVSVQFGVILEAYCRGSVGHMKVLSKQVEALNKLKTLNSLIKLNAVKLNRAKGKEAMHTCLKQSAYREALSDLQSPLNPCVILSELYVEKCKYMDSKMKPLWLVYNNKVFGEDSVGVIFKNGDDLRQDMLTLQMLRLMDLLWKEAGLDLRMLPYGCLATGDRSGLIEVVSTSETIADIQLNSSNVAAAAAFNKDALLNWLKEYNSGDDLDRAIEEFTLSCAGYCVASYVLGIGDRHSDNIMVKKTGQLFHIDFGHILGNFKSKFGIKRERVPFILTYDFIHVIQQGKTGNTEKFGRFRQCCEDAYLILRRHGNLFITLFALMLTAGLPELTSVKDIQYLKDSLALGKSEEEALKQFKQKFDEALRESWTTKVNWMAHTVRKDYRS

[6] = test system: Mus musculus; experiment: In vivo inhibition of AKT phosphorylation at Ser473 in nude mouse xenografted with PTEN-deficient human PC3 cells at 100 mg/kg, po administered as single dose measured after 30 mins to 8 hrs; assay type: functional, organism-based
How it was run: (§1)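 Single oral dose (100 or 30 mg/kg) to nude mice carrying PTEN-deficient PC3 prostate xenografts; tumour AKT Ser473 phosphorylation measured at 30 min, 2 h and 8 h, with free plasma concentration determined at same time points.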

[7] = target: Phosphatidylinositol 4,5-bisphosphate 3-kinase catalytic subunit gamma isoform (Homo sapiens, UniProt P48736); experiment: Inhibition of human PI3Kgamma (2 to 1102 residues) by ADP Glo HTS assay
Chain of Phosphatidylinositol 4,5-bisphosphate 3-kinase catalytic subunit gamma isoform (P48736 whole entry, the tested form may be a part, canonical isoform): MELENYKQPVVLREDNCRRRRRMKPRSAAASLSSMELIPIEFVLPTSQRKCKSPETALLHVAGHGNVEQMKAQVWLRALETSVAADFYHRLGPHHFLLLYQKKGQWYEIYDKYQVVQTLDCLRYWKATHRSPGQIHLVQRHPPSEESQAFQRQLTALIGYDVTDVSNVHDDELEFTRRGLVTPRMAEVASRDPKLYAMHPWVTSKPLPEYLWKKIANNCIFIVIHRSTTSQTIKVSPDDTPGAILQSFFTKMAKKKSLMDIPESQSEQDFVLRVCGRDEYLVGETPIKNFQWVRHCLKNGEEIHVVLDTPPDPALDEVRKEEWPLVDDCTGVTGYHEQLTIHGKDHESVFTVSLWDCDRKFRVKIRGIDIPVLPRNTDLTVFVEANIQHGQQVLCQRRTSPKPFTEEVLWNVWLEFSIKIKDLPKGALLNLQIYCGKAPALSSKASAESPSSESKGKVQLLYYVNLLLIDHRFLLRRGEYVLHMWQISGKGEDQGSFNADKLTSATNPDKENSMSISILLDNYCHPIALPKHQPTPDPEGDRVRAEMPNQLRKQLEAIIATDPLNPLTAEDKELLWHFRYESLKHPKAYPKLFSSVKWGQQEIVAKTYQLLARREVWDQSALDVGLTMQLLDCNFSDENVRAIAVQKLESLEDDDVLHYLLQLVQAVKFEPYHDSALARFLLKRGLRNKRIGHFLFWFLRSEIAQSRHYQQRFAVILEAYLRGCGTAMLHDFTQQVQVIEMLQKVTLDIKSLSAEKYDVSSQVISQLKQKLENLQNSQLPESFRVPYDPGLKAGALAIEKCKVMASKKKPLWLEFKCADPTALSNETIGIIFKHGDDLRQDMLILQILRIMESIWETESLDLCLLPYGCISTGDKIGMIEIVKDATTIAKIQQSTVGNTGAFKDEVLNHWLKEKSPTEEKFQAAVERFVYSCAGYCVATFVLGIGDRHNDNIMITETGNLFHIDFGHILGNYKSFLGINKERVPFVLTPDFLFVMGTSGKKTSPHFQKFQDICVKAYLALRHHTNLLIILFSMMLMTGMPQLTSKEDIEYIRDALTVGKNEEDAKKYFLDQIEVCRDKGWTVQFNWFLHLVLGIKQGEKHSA
How it was run: (§2)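 Lipid kinase selectivity assessed in a 15-kinase panel (Dundee University lipid kinase panel), IC50 determined.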

[8] = target: Phosphatidylinositol 5-phosphate 4-kinase type-2 alpha (Homo sapiens, UniProt P48426); experiment: Inhibition of human PIP5K2alpha (1 to 406 residues) by ADP Glo HTS assay; how it was run: as §2
[9] = target: Choline/ethanolamine kinase (Homo sapiens, UniProt Q9Y259); experiment: Inhibition of human CHKbeta (1 to 395 residues) by ADP Glo HTS assay; how it was run: as §2
Chain of Choline/ethanolamine kinase (Q9Y259 whole entry, the tested form may be a part): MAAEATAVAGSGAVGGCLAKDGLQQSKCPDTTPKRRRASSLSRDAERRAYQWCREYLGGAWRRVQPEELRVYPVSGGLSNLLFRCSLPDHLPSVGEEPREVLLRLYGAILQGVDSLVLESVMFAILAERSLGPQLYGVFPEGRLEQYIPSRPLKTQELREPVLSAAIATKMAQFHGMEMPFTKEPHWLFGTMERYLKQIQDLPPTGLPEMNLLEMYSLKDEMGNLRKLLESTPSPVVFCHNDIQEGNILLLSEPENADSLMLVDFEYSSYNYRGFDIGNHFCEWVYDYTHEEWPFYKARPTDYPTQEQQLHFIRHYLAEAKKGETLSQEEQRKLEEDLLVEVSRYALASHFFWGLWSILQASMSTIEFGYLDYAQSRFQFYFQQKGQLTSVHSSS

[10] = Oral bioavailability in dog blood at 10 umol/kg; assay type: ADME, organism-based, Canis lupus familiaris
[11] = target: Serine/threonine-protein kinase mTOR (Homo sapiens, UniProt P42345); experiment: Inhibition of mTOR (unknown origin)
[12] = Intrinsic clearance in human hepatocytes assessed per million cells; assay type: ADME, cell-based, Hepatocyte; settings: read-out: CLH
[13] = target: MAP/microtubule affinity-regulating kinase 4 (Homo sapiens) (UniProt Q96L34); experiment: Inhibition of human MARK4 (2 to 752 residues) at 1 uM after 5 mins in presence of [33P]ATP by filter binding assay relative to control
[14] = Aqueous solubility of the compound in FASSIF; assay type: physicochemical
How it was run: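 Solubility from crystalline solid in Fasted Simulated Intestinal Fluid (FASSIF), µg/mL.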

[15] = target: Phosphatidylinositol 4,5-bisphosphate 3-kinase catalytic subunit alpha isoform (Homo sapiens, UniProt P42336, E542K); experiment: Inhibition of human PI3Kalpha (2 to 1068 residues)/p85 (1 to 724 residues) E542K mutant by ADP Glo HTS assay; how it was run: as §2
Chain of Phosphatidylinositol 4,5-bisphosphate 3-kinase catalytic subunit alpha isoform (Homo sapiens, UniProt P42336, E542K) (P42336 whole entry E542K, the tested form may be a part, canonical isoform): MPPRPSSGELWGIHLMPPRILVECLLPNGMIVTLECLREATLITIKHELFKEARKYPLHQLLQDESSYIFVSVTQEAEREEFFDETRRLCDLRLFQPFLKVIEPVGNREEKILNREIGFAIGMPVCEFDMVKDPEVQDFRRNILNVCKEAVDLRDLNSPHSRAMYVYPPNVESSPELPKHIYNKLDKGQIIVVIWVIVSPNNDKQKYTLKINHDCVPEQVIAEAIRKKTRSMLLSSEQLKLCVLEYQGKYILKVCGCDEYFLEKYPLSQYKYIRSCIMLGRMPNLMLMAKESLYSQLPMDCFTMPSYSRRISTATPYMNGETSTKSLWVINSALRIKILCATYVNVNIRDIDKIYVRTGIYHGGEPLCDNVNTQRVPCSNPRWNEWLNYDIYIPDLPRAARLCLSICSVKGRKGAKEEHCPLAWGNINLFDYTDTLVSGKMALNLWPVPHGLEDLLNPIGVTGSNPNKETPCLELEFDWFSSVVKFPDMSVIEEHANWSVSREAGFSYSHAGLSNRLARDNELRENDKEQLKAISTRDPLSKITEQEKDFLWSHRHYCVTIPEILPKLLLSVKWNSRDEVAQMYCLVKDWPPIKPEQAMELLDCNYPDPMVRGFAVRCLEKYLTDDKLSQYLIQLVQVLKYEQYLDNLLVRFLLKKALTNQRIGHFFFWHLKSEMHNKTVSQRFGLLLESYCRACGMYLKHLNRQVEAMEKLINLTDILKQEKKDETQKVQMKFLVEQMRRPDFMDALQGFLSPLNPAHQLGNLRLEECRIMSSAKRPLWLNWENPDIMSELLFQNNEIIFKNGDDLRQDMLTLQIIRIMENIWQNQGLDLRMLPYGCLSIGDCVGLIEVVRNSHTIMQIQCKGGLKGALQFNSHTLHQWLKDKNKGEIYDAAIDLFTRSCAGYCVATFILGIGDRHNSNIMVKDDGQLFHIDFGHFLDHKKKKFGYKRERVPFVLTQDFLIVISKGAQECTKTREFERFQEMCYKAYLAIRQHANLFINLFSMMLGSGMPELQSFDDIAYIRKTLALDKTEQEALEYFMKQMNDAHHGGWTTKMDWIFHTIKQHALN

[16] = Fraction unbound in dog plasma; assay type: ADME, cell-free, Canis lupus familiaris
How it was run: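 Plasma protein binding in mouse, dog or human plasma, reported as fraction unbound (%).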

[17] = target: Cytochrome P450 1A2 (Homo sapiens, UniProt P05177); experiment: Inhibition of CYP1A2 (unknown origin); assay type: ADME
[18] = target: Cytochrome P450 2C9 (Homo sapiens, UniProt P11712); experiment: Inhibition of CYP2C9 (unknown origin); assay type: ADME
[19] = target: Diacylglycerol kinase beta (Homo sapiens, UniProt Q9Y6T7); experiment: Inhibition of human DGKbeta (1 to 804 residues) by ADP Glo HTS assay; how it was run: as §2
[20] = target: Cytochrome P450 3A4 (Homo sapiens, UniProt P08684); experiment: Inhibition of CYP3A4 (unknown origin); assay type: ADME
Chain of Cytochrome P450 3A4 (P08684 whole entry): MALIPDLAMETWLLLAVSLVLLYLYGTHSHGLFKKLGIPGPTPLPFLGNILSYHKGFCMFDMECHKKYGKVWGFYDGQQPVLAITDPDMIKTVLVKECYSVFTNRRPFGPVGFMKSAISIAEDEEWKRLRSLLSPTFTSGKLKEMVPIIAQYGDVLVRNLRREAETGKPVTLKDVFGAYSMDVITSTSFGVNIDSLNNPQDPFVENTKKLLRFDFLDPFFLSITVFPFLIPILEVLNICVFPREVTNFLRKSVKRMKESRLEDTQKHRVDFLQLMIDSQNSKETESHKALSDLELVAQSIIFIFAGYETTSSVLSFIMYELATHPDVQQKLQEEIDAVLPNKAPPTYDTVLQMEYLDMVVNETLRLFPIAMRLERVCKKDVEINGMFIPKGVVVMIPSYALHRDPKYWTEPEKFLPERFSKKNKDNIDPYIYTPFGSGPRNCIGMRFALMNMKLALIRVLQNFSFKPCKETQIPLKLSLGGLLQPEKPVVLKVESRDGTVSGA

[21] = Volume of distribution at steady state in mouse blood at 5 umol/kg, iv or 30 umol/kg, po; assay type: ADME, organism-based; settings: read-out: Vdss
[22] = Inhibition of PI3Kalpha mutant in human BT474 cells assessed as decrease in AKT phosphorylation at Thr308 after 2 hrs; assay type: cell-based; settings: BT-474, 2 h
[23] = target: Phosphatidylinositol 4,5-bisphosphate 3-kinase catalytic subunit alpha isoform (Homo sapiens, UniProt P42336, E545K); experiment: Inhibition of human PI3Kalpha (2 to 1068 residues)/p85 (1 to 724 residues) E545K mutant by ADP Glo HTS assay; how it was run: as §2
Chain of Phosphatidylinositol 4,5-bisphosphate 3-kinase catalytic subunit alpha isoform (Homo sapiens, UniProt P42336, E545K) (P42336 whole entry E545K, the tested form may be a part, canonical isoform): as the sequence (P42336 whole entry E542K, the tested form may be a part, canonical isoform) above, with K542E, E545K counted along it

[24] = test system: Mus musculus; experiment: In vivo inhibition of AKT phosphorylation at Ser473 in nude mouse xenografted with PTEN-deficient human PC3 cells at 30 mg/kg, po administered as single dose measured after 30 mins to 8 hrs; assay type: functional, organism-based; how it was run: as §1
[25] = target: Cytochrome P450 2C19 (Homo sapiens, UniProt P33261); experiment: Inhibition of CYP2C19 (unknown origin); assay type: ADME
Chain of Cytochrome P450 2C19 (P33261 whole entry): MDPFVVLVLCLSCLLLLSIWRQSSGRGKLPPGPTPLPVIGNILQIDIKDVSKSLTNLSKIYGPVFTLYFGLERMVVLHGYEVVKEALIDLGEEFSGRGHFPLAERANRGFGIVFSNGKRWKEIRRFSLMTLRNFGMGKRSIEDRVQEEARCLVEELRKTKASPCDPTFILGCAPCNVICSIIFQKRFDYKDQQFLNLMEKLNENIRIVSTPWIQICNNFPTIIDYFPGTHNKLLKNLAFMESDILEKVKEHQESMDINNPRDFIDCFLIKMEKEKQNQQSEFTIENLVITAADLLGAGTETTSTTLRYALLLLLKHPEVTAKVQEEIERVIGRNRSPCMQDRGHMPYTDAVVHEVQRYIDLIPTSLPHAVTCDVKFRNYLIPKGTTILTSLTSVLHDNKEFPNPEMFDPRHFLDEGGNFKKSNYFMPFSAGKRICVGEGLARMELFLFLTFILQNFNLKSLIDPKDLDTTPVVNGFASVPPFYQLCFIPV

Papp A→B [1]: 18 ×10⁻⁶ cm/s
clearance [2]: 23 mL/min/kg
hepatocyte CLint [3]: 23 µL/min/1e6 cells
IC50 [4]: 0.0086 µM
IC50 [5]: 0.0011 µM
IC50 [7]: > 50 µM
IC50 [8]: > 50 µM
IC50 [9]: > 50 µM
bioavailability [10]: 29%
IC50 [11]: 42 µM
hepatocyte CLint [12]: 2.7 to 5 µL/min/1e6 cells
inhibition [13]: 32%
solubility [14]: 430 µg/mL (≈ 818 µM)
IC50 [15]: > 50 µM
fraction unbound [16]: 0.28
IC50 [17]: > 30 µM
IC50 [18]: > 30 µM
IC50 [19]: > 50 µM
IC50 [20]: > 30 µM
Vd [21]: 1 L/kg
IC50 [22]: 0.14 µM
IC50 [23]: > 50 µM
IC50 [25]: > 30 µM
SMILES: O=C(c1cc([C@H]2CCCN2c2cc(F)cc(F)c2)c2oc(N3CCOCC3)cc(=O)c2c1)N1CCOCC1
inhibition [6]: Active
inhibition [24]: Active
